Reference: ChEMBL document CHEMBL1139609, “In pursuit of alpha4beta2 nicotinic receptor partial agonists for smoking cessation: carbon analogs of (-)-cytisine” (Bioorg Med Chem Lett, 2005)

Experiments:
[1] = target: Neuronal acetylcholine receptor; alpha4/beta2 (Rattus norvegicus, UniProt P09483+P12390); experiment: Inhibition of [3H]-nicotine binding to nicotinic acetylcholine receptor alpha4-beta2 in rat cortex
[2] = target: Neuronal acetylcholine receptor; alpha3/beta4 (Homo sapiens, UniProt P30926+P32297); experiment: Inhibition of [3H]epibatidine binding to nicotinic acetylcholine receptor alpha3-beta4 of IMR32 cells; format: cell-based, IMR-32
How it was run: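 Displacement of [3H]epibatidine binding in IMR32 cells, taken as the α3β4 nAChR site.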

[3] = target: Neuronal acetylcholine receptor; alpha4/beta2 (Homo sapiens, UniProt P17787+P43681); experiment: Binding affinity against nicotinic acetylcholine receptor alpha4-beta2 in human HEK293 cells using [3H]- nicotine as radioligand; format: cell-based
[4] = target: Neuronal acetylcholine receptor subunit alpha-7 (Homo sapiens, UniProt P36544); experiment: Inhibition of [3H]alpha-bungarotoxin binding to nicotinic acetylcholine receptor alpha7 of IMR32 cells; format: cell-based, IMR-32
[5] = Inhibition of [3H]alpha-bungarotoxin binding to nicotinic acetylcholine receptor alpha-1-beta-1-delta-gamma of electroplax; parameters: species or system pisces

Sequence of Neuronal acetylcholine receptor; alpha3/beta4 (P30926 whole entry): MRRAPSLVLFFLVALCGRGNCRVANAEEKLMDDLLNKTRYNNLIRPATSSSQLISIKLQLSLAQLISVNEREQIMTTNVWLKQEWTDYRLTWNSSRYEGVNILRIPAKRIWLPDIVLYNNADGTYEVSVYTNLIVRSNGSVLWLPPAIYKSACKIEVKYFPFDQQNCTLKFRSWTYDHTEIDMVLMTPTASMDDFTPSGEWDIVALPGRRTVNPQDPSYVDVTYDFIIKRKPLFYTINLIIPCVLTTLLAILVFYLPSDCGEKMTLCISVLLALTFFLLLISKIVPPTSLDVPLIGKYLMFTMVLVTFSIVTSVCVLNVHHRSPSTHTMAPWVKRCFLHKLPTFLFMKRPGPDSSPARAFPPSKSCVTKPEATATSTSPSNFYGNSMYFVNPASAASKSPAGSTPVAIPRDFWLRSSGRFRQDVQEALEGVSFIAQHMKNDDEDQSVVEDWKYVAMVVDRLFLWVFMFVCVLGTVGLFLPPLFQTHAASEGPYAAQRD
Sequence of Neuronal acetylcholine receptor; alpha3/beta4 (P32297 whole entry): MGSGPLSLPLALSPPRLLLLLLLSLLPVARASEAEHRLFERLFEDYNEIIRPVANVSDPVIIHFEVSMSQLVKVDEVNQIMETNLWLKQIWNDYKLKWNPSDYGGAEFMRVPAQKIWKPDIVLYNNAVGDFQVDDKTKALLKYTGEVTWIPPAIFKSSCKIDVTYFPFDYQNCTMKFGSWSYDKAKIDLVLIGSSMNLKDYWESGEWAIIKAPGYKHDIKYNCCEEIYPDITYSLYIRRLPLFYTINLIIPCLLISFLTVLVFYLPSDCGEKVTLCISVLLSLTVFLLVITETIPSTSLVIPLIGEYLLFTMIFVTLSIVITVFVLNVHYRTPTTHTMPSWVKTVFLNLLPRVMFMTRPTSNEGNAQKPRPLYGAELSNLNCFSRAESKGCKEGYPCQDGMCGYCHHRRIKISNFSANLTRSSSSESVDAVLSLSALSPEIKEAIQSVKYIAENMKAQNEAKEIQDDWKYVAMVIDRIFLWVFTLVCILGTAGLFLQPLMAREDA
Sequence of Neuronal acetylcholine receptor; alpha4/beta2 (Homo sapiens, UniProt P17787+P43681) (P17787 whole entry): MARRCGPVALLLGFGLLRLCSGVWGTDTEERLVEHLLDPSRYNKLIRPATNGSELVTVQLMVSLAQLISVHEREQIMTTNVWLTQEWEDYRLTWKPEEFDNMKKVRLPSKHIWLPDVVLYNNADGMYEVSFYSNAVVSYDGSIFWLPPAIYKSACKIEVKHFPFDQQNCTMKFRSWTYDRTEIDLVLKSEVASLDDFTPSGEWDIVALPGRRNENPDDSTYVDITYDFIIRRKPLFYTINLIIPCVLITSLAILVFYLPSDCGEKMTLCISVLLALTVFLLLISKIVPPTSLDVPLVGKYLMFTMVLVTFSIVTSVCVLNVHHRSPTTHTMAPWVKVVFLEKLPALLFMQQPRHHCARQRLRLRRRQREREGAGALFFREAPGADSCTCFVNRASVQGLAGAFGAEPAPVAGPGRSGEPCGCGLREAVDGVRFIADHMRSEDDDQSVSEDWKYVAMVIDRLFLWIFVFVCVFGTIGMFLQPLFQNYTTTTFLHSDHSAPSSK
Sequence of Neuronal acetylcholine receptor; alpha4/beta2 (Homo sapiens, UniProt P17787+P43681) (P43681 whole entry): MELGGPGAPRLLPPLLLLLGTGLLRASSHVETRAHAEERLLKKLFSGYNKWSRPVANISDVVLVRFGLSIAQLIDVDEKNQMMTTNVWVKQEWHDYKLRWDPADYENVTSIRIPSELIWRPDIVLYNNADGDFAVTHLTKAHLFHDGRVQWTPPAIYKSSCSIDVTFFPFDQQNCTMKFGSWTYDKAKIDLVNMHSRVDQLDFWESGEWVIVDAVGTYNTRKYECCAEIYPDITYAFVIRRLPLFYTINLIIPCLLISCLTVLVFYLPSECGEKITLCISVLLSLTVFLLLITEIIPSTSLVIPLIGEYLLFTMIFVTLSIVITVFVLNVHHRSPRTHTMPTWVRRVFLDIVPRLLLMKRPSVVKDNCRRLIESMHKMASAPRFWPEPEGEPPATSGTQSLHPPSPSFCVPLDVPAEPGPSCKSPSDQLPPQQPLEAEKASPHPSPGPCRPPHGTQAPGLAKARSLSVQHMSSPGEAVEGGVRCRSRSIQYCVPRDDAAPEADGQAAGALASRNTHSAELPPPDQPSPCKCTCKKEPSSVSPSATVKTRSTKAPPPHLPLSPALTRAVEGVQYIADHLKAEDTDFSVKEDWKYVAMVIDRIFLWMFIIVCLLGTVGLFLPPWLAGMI
Sequence of Neuronal acetylcholine receptor subunit alpha-7 (P36544 whole entry): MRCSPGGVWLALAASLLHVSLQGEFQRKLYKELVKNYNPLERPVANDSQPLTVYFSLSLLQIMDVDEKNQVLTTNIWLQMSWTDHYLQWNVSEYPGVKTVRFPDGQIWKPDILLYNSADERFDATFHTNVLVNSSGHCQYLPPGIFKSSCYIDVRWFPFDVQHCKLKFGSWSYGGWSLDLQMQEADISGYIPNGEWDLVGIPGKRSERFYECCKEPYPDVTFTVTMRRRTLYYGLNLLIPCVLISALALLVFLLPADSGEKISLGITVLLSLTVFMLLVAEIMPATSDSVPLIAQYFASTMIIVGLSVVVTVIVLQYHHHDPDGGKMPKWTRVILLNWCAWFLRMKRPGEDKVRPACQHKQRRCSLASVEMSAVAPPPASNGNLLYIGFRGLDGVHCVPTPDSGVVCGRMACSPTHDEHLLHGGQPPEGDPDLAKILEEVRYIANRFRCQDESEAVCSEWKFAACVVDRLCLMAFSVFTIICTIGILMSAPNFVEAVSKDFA
Sequence of Neuronal acetylcholine receptor; alpha4/beta2 (Rattus norvegicus, UniProt P09483+P12390) (P09483 whole entry): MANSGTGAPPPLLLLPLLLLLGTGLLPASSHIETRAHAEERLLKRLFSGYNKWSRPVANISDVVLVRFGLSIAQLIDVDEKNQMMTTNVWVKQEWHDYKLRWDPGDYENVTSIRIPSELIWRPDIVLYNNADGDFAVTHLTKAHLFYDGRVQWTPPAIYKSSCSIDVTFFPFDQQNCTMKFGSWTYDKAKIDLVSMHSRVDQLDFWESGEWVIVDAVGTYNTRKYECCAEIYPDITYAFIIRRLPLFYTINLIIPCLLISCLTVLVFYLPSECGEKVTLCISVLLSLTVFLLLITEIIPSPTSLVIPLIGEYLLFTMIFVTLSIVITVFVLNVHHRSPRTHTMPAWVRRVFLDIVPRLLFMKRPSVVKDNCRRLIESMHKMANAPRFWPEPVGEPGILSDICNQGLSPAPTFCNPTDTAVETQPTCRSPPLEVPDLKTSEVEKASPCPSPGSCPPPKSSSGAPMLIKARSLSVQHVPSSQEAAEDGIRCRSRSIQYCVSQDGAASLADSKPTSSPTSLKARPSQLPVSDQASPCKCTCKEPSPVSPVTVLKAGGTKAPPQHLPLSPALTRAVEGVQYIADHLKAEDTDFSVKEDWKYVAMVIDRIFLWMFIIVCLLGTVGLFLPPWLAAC
Sequence of Neuronal acetylcholine receptor; alpha4/beta2 (Rattus norvegicus, UniProt P09483+P12390) (P12390 whole entry): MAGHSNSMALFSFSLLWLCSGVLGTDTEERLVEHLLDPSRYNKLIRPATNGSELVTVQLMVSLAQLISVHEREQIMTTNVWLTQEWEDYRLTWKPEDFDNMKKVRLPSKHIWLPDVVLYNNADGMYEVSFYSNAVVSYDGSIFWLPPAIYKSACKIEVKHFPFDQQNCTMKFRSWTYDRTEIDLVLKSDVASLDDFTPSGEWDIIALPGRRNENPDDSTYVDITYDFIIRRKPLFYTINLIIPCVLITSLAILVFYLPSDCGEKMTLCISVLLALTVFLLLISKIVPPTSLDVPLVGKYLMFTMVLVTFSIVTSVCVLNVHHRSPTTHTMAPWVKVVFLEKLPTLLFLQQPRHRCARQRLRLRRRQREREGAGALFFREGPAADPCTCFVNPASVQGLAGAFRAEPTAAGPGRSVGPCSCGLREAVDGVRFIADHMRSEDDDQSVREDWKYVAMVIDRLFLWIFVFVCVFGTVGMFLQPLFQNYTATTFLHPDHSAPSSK

| SMILES | Ki [3] [nM] | further results |
| --- | --- | --- |
| COc1ccc2c(c1)CC1CNCC2C1 (stereo unspecified) | 1.4 | Ki [1]: 3.2 nM; Ki [2]: 810 nM; Ki [4]: 2400 nM |
| COc1ccc(-c2ccc3c(c2)CC2CNCC3C2)cc1 (stereo unspecified) | 370 |  |
| FC(F)Oc1ccc2c(c1)CC1CNCC2C1 (stereo unspecified) | 7 | Ki [4]: 1700 nM |
| FC(F)(F)c1ccc(-c2ccc3c(c2)CC2CNCC3C2)cc1 (stereo unspecified) | 200 |  |
| c1ccc(-c2ccc3c(c2)CC2CNCC3C2)cc1 (stereo unspecified) | > 500 |  |
| COc1ccc2c(c1O)CC1CNCC2C1 (stereo unspecified) | 13 |  |
| Oc1cccc2c1CC1CNCC2C1 (stereo unspecified) | 2.9 |  |
| c1cncc(-c2ccc3c(c2)CC2CNCC3C2)c1 (stereo unspecified) | > 500 |  |
| COc1ccc2c(c1)C1CNCC(C2)C1 (stereo unspecified) |  | Ki [1]: 90 nM |
| O=c1oc2ccc3c(c2o1)CC1CNCC3C1 (stereo unspecified) | > 500 |  |
| O=[N+]([O-])c1ccc2c(c1)C1CNCC(C2)C1 (stereo unspecified) | 6.5 | Ki [2]: 980 nM |
| O=[N+]([O-])c1ccc2c(c1)CC1CNCC2C1 (stereo unspecified) | 4.9 | Ki [2]: 340 nM |
| COC(=O)c1ccc2c(c1)CC1CNCC2C1 (stereo unspecified) | 34 |  |
| Fc1ccc2c(c1)CC1CNCC2C1 (stereo unspecified) | 2 | Ki [2]: 710 nM; Ki [4]: 350 nM |
| Fc1cccc2c1CC1CNCC2C1 (stereo unspecified) | 6.5 | Ki [4]: 830 nM |
| CC(C)(O)c1ccc2c(c1)CC1CNCC2C1 (stereo unspecified) | 264 |  |
| COc1cccc2c1CC1CNCC2C1 (stereo unspecified) | > 500 |  |
| Nc1cccc(-c2ccc3c(c2)CC2CNCC3C2)c1 (stereo unspecified) | > 500 |  |
| CC(C)c1ccc2c(c1)CC1CNCC2C1 (stereo unspecified) | 72 |  |
| CCOc1ccc2c(c1)CC1CNCC2C1 (stereo unspecified) | 13 |  |
| Oc1ccc2c(c1)C1CNCC(C2)C1 (stereo unspecified) |  | Ki [1]: 75 nM |
| O=[N+]([O-])c1cccc2c1C1CNCC(C2)C1 (stereo unspecified) | 14 |  |
| Fc1ccc2c(c1F)CC1CNCC2C1 (stereo unspecified) | 0.44 | Ki [5]: 3000 nM; Ki [2]: 810 nM; Ki [4]: 520 nM |
| NC(=O)COc1ccc2c(c1)CC1CNCC2C1 (stereo unspecified) | > 500 |  |
| c1ccc2c(c1)CC1CNCC2C1 (stereo unspecified) | 34 | Ki [1]: 65 nM |
| c1cc2c(c3c1CC1CNCC3C1)OCO2 (stereo unspecified) | 5.7 | Ki [5]: 4500 nM; Ki [2]: 1900 nM; Ki [4]: 5100 nM |
| Oc1ccc2c(c1)CC1CNCC2C1 (stereo unspecified) | 90 |  |
| O=c1cccc2n1C[C@@H]1CNC[C@H]2C1 [CYTISINICLINE] | 0.23 | Ki [5]: 250 nM; Ki [4]: 4200 nM |
